This is a sample that favours compounds with a hit; in the whole collection about 12% have one here.
Wee1 degr inh: human Wee1 degradation inhibition, primary screen. P30291. HeLa Luc-Wee1K328M stability, luciferase luminescence; 100% = proteasome inhibitor MG132 effect. reporter increase, % at 5 µM. 1.2% of 220,000 active;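 active = activation above the mean of all tested compounds plus 3 SD, set per screening run, cut at about 8.8% in these data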;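 note: cells exposed to compound for 20 h before luminescence read; 0% = DMSO alone and 100% = MG132 at 30 µM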
Target sequence (P30291 whole entry K328M): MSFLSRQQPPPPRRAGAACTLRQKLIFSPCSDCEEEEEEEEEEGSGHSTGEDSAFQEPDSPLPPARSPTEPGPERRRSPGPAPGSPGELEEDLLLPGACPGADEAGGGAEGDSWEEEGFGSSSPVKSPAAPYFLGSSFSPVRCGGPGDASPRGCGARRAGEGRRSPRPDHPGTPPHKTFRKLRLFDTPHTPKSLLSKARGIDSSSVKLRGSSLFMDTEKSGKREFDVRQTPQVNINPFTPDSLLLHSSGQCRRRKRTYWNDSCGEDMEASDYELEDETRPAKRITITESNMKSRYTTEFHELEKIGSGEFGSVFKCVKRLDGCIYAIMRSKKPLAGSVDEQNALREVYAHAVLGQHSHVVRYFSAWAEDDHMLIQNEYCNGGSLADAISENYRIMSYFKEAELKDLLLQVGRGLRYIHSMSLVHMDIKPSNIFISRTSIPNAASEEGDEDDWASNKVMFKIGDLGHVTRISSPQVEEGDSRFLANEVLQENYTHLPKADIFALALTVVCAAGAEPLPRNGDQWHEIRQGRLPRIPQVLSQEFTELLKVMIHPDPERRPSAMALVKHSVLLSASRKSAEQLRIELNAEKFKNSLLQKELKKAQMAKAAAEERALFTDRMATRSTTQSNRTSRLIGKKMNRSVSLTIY
Rad51 HR inh: Rad51 (human) homologous recombination inhibition; hRad51 DNA strand exchange, fluorescence dequenching; 0.085% of 200,000 active; Q06609; inhibition, % at 10 µM;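 active = inhibition above 40% at the single screening dose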;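 note: 0% = DMSO control wells and 100% = blanks with heterologous ssDNA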
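Material: hRad51 filaments on single-stranded DNA; Reagent: Donor/quencher-labelled 47-bp dsDNA substrate; Compound: 10 µM final, single point; Schedule: 37 °C 15-min filament assembly, 30-min compound preincubation, 15-min exchange; Technique: FRET fluorescence, excitation 485 nm, emission 520 nm; Benchmarks: control wells and blank wells on each plate.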
PKD1 inh: inhibitors of human PKD1 kinase; inhibition, % (test concentration not listed); 0.056% of 200,000 active; PKD1 kinase fluorescence polarization assay; Q15139
Arbovirus anti: blocks arbovirus infection; arbovirus infection cell-based antiviral screen; inhibition, % at 10 µM; 0.37% of 200,000 active; in the data active = inhibition above about 30%
CHOP inhibitor: blocks CHOP induction under ER stress; CHO-K1 CHOP-promoter luciferase, tunicamycin-induced, 15-18 h; inhibition, % at 10 µM; 3.8% of 220,000 active; AID 2732;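 active = compounds that reduced the stress-induced luciferase reporter signal by more than about 70% of percent inhibition, limit read from the data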;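 note: 0% = tunicamycin plus vehicle and 100% = wells without tunicamycin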
Lmaj promast: reduces viability of Leishmania major promastigotes. resazurin fluorescence viability. inhibition, % at 10 µM. 9% of 200,000 active;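 note: promastigotes grown with compound for 44 hours at 28 °C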
Numbers without * were called inactive; x = no result given. Cut-off read from the data, not from the text of the source, unless noted: active = inhibition above about 50%; inactive = the rest.

SMILES	Wee1 degr inh	Rad51 HR inh	PKD1 inh	Arbovirus anti	CHOP inhibitor	Lmaj promast
COc1ccc(C(=O)N/N=C/c2sc3ccccc3c2O)cc1	0	-182	-3	-31	24	77*
COc1ccccc1C(=O)N1CCC(N2CCN(c3ccccc3)CC2)CC1	0	-14	x	x	-4	x
O=C(Cn1c(=O)oc2cc(S(=O)(=O)N3CCCC3)ccc21)N1CCCC1	1	-5	-13	-2	45	-7
[N-]=[N+]=Nc1ccc(C(=O)CSC[C@H](NC(=O)CC[C@H](N)C(=O)O)C(=O)NCC(=O)O)cc1	x	x	x	x	17	x
Cc1ccc(S(=O)(=O)N2CCN(c3nccnc3C#N)CC2)cc1	0	x	x	x	16	x
COc1cccc(-c2cc(=O)[nH][nH]2)c1	0	x	0	-6	1	0
O=C(CN1CCOCC1)Nc1cccc(S(=O)(=O)N2CCCCCC2)c1	-3	1	-10	9	11	-5
CCc1cccc(CC)c1NC(=S)N1CCn2cccc2C1c1cccnc1 (stereo not drawn)	1	8	4	9	11	83*
O=c1/c(=C/c2ccc(O)c([N+](=O)[O-])c2)sc2nc3ccccc3n12	5	3	5	30*	-15	12
C=CCn1c(NC(C)c2cc(Cl)ccc2O)nc2ccccc21 (stereo not drawn)	3	x	4	21	54	96*
O=C(Nc1ccc(S(=O)(=O)Nc2ncccn2)cc1)c1ccccc1NS(=O)(=O)c1ccc(Cl)cc1	-2	3	x	x	1	x
CCCc1ccc(OCC(O)CN2CCN(c3ccccc3)CC2)cc1 (stereo not drawn)	0	2	1	-6	-5	94*
Cc1cc(C(=O)CN2C(=O)NC3(CCCC3)C2=O)c(C)n1-c1ccc2c(c1)OCO2	3	-5	-12	-1	12	-3
Cc1nnc(SCC(=O)Nc2cc(-c3cc(C)c(C)cc3C)nn2-c2ccccc2)s1	-1	-5	-5	7	42	97*
CCc1ccc(C(=O)c2cnc3ccc(OC)cc3c2N2CCN(CC)CC2)cc1	-1	11	0	-9	2	69*
COc1cc(/C=C(\C#N)C(=O)N2CCOCC2)cc(Br)c1O	7	0	3	6	11	-4
O=S(=O)(c1cccc2cccnc12)N1CCc2ccccc21	-2	-7	-9	9	30	1
CCC(c1nnnn1Cc1ccc(OC)cc1)N(CCCO)Cc1cc2cc3c(cc2[nH]c1=O)OCO3 (stereo not drawn)	9.2*	5	0	1	4	0
Cc1nn(CC(=O)Nc2sc3c(c2C#N)CCC(C(C)(C)C)C3)c(C)c1[N+](=O)[O-] (stereo not drawn)	1	10	-1	-6	89*	33
Cn1nnnc1SCC(=O)Nc1ccc2c(c1)OCO2	5	-16	2	-3	-17	-4
CCc1ccc(NC(=O)Nc2ccc3c(c2)N(C)C(=O)CS3)cc1	4	1	0	-3	75*	9
FC(F)(F)c1cccc(NC(=S)NCC(c2cccnc2)N2CCOCC2)c1 (stereo not drawn)	-2	1	5	-9	-7	61*
CCc1ccc2nc(NC(=O)c3ccc(N4C(=O)CCC4=O)cc3)sc2c1	5	15	x	x	80*	x
c1ccc2[nH]c(NCCCN3CCOCC3)nc2c1	6	-2	10	1	24	1
CC(C)CCN1CCN(Cc2cccc(C(F)(F)F)c2)CC1CCO (stereo not drawn)	-3	-2	-5	-16	37	92*
SMILES	Wee1 degr inh	Rad51 HR inh	PKD1 inh	Arbovirus anti	CHOP inhibitor	Lmaj promast
CCOC(=O)C1(C)Oc2ccc(S(=O)(=O)CC)cc2NC1=O (stereo not drawn)	-3	-8	4	2	1	-6
N#Cc1cnn(-c2nc3sc4c(c3c(=O)[nH]2)CCCC4)c1N	-2	x	3	-20	-4	94*
S=C(Nc1ccccc1Cl)N(CCCN1CCOCC1)Cc1ccco1	0	0	-14	13	37	85*
Cc1sc(NC(=S)NC(=O)C(C)(C)C)c(C(N)=O)c1C	2	2	8	-12	20	3
CCOC(=O)c1cc2c(=O)n3cccc(C)c3nc2n(Cc2ccco2)c1=NC(=O)c1cccnc1	0	2	1	-9	0	86*
CCNC(=O)NC(=O)C(C)Sc1nc2cc(C(=O)OC)ccc2c(=O)n1-c1ccccc1 (stereo not drawn)	6	-1	-2	43*	-4	2
O=S(=O)(Nc1cccc(CCc2ccccn2)c1)c1cc(Cl)ccc1Cl	3	11	x	x	14	x
COc1ccc(S(=O)(=O)Nc2ccccc2C(=O)OC2CCCN(C)C2)cc1OC (stereo not drawn)	1	-2	2	1	16	100*
O=C1N(Cc2cccnc2)C[C@@H]2C[C@@H](c3cccc(Oc4ccccc4)c3)N3CCC[C@@]123	-2	-1	x	x	25	x
CN1CCN(CC2(O)CCN(S(=O)(=O)c3ccc(Cl)cc3)CC2)CC1	1	1	-4	2	23	100*
Oc1[nH]c2c(Cl)cc(Cl)cc2c1N=NC(=S)NCC1CCCO1 (stereo not drawn)	-3	5	2	-20	15	98*
CSc1nc(-c2ccc(C)cc2)[nH]c1S(=O)(=O)c1ccccc1	1	-5	-9	6	18	56*
O=C1NCC2=C1C(c1ccc(Br)cc1)Nc1ccccc1N2 (stereo not drawn)	9.6*	0	3	10	7	7
CC1Cc2ccccc2N1C(=O)CSc1ccccc1 (stereo not drawn)	0	2	-6	30*	-17	10
Cc1ccc(S(=O)(=O)n2nc(-c3ccco3)nc2N)cc1	0	-52	4	-1	-7	46
COC(=O)CSc1nnc(SCc2ccc(Cl)cc2)s1	2	1	-3	3	42	-6
CN1CCN(Cc2cn[nH]c2-c2ccc(F)cc2F)[C@@H](c2ccccc2)C1	0	10	6	5	16	10
O=C(Nc1ccc(F)c([N+](=O)[O-])c1)c1ccc2c(c1)OCCO2	4	-9	-8	8	-31	-1
COc1ccc(C(=O)NCC(=O)OCC(=O)NC2CCCC2)cc1	2	-3	-1	4	-12	-2
CCc1ccccc1N(C)C(=O)CCc1nc(-c2ccc(C)cc2)no1	-1	3	-6	-10	77*	16
Cc1cc(C)c(C)c(N=Nc2nc3ccccc3n2C)c1C	1	-18	-4	2	52	37
CCCCN=c1sc(C(=O)OC)cc(=O)n1CCCC	-2	3	-4	7	3	5
COc1cc(NCCCCCCCN)c2ncccc2c1	-4	1	5	-35	6	100*
CC(=O)c1ccc(NC(=O)N[C@@H](CC(C)C)C(=O)O)cc1	-4	5	-5	0	72*	6
CC(C)(C)c1ccc(NC(=O)COC(=O)c2ccc(NS(=O)(=O)c3ccc(F)c(F)c3)cc2)cc1	6	7	5	-10	25	-6
CC1C/C(=N/Nc2ccc([N+](=O)[O-])cc2[N+](=O)[O-])CC(C)(C)C1 (stereo not drawn)	0	5	2	1	22	2
CC(=O)c1ccc(Nc2cc(C)nc3ccc(C)cc23)cc1	1	1	0	-26	-12	84*
CC(C)OC(=O)c1nnc(Cc2ccc(F)cc2)o1	x	1	3	-2	20	-9
Cc1sc2ncnc(NCC3COc4ccccc4O3)c2c1C (stereo not drawn)	0	-7	10	17	76*	43

Screens deposited in PubChem BioAssay by several laboratories.
